{
  "source": "paper PMC2677188",
  "about": "(ACS chemical biology, 2009)",
  "key": {"[1]": {"molecular_target": "rTAAR1 (wild type rat TAAR1) (Rattus norvegicus, UniProt Q923Y9)", "sequence (Q923Y9 whole entry)": "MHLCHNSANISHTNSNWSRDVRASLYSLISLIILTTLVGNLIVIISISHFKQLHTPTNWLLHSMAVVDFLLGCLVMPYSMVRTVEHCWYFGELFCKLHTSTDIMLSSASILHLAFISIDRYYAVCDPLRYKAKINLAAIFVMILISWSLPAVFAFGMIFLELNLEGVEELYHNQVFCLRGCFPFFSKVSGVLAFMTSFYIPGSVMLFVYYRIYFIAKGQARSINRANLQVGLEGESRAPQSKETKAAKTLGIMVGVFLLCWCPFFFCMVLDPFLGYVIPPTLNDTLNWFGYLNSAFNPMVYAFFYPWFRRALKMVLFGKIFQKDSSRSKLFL", "assay": "In vitro cAMP agonist activity assay", "assay_type": "cell-based"}, "[2]": {"molecular_target": "T1, mTAAR1 (wild type mouse TAAR1) (Mus musculus, UniProt Q923Y8)", "T1 sequence (Q923Y8 whole entry)": "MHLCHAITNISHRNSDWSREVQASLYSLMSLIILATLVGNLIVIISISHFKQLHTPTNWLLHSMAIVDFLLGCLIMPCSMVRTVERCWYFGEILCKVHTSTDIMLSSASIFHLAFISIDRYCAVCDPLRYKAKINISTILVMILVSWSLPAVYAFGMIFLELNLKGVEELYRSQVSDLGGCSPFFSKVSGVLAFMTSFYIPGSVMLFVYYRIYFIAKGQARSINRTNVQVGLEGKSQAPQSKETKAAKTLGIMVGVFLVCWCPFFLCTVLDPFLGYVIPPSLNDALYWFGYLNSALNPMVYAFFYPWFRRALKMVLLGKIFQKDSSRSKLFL", "assay": "In vitro cAMP agonist activity assay, wild type mTAAR1", "assay_type": "cell-based"}, "rTAAR1(A5.42L)": {"molecular_target": "rTAAR1(A5.42L) (Rattus norvegicus, UniProt Q923Y9, A193L)", "sequence (Q923Y9 whole entry A193L)": "as the sequence (Q923Y9 whole entry) above, with A193L counted along it", "assay": "cAMP agonist activity assay, rTAAR1", "assay_type": "cell-based", "settings": "for decrease in potency versus wild type: rTAAR1(A5.42L)", "procedure,_shortened": "(§1)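 Site-directed TAAR1 mutants were stably expressed in HEK293 cells (transfected, selected with G418). cAMP was measured with a HitHunter cAMP XS kit over concentration-response curves. Responses were expressed relative to the reference agonist at 10 μM (set as 100%). EC50 and Emax were obtained by curve fitting, averaged over N independent triplicate experiments, with SEM.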"}, "rTAAR1(A5.42I)": {"molecular_target": "rTAAR1(A5.42I) (Rattus norvegicus, UniProt Q923Y9, A193I)", "sequence (Q923Y9 whole entry A193I)": "as the sequence (Q923Y9 whole entry) above, with A193I counted along it", "assay": "cAMP agonist activity assay, rTAAR1", "assay_type": "cell-based", "settings": "for decrease in potency versus wild type: rTAAR1(A5.42I)", "procedure,_shortened": "as §1"}, "rTAAR1(A5.42T)": {"molecular_target": "rTAAR1(A5.42T) (Rattus norvegicus, UniProt Q923Y9, A193T)", "sequence (Q923Y9 whole entry A193T)": "as the sequence (Q923Y9 whole entry) above, with A193T counted along it", "assay": "cAMP agonist activity assay, rTAAR1", "assay_type": "cell-based", "procedure,_shortened": "as §1"}, "rTAAR1(F4.56Y)": {"molecular_target": "rTAAR1(F4.56Y) (Rattus norvegicus, UniProt Q923Y9, F153Y)", "sequence (Q923Y9 whole entry F153Y)": "as the sequence (Q923Y9 whole entry) above, with F153Y counted along it", "assay": "cAMP agonist activity assay, rTAAR1", "assay_type": "cell-based", "procedure,_shortened": "as §1"}, "mTAAR1(Y4.56F)": {"molecular_target": "mTAAR1(Y4.56F) (Mus musculus, UniProt Q923Y8, Y153F)", "sequence (Q923Y8 whole entry Y153F)": "as the sequence (Q923Y8 whole entry) above, with Y153F counted along it", "assay": "cAMP agonist activity assay, mTAAR1", "assay_type": "cell-based", "settings": "for increase in potency versus wild type: mTAAR1(Y4.56F)", "procedure,_shortened": "as §1"}, "[3]": {"molecular_target": "T1, mTAAR1 (wild type mouse TAAR1)", "settings": "wild type receptors; cited from earlier work"}, "rTAAR1(M6.55T)": {"molecular_target": "rTAAR1(M6.55T) (Rattus norvegicus, UniProt Q923Y9, M268T)", "sequence (Q923Y9 whole entry M268T)": "as the sequence (Q923Y9 whole entry) above, with M268T counted along it", "assay": "cAMP agonist activity assay, rTAAR1", "assay_type": "cell-based"}, "rTAAR1(N7.39Y)": {"molecular_target": "rTAAR1(N7.39Y) (Rattus norvegicus, UniProt Q923Y9, N287Y)", "sequence (Q923Y9 whole entry N287Y)": "as the sequence (Q923Y9 whole entry) above, with N287Y counted along it", "assay": "cAMP agonist activity assay, rTAAR1", "assay_type": "cell-based"}, "rTAAR1(M6.55T/N7.39Y)": {"molecular_target": "rTAAR1(M6.55T/N7.39Y) (Rattus norvegicus, UniProt Q923Y9, M268T/N287Y)", "sequence (Q923Y9 whole entry M268T/N287Y)": "as the sequence (Q923Y9 whole entry) above, with M268T, N287Y counted along it", "assay": "cAMP agonist activity assay, rTAAR1", "assay_type": "cell-based"}, "mTAAR1(T6.55M)": {"molecular_target": "mTAAR1(T6.55M) (Mus musculus, UniProt Q923Y8, T268M)", "sequence (Q923Y8 whole entry T268M)": "as the sequence (Q923Y8 whole entry) above, with T268M counted along it", "assay": "cAMP agonist activity assay, mTAAR1", "assay_type": "cell-based"}, "mTAAR1(Y7.39N)": {"molecular_target": "mTAAR1(Y7.39N) (Mus musculus, UniProt Q923Y8, Y287N)", "sequence (Q923Y8 whole entry Y287N)": "as the sequence (Q923Y8 whole entry) above, with Y287N counted along it", "assay": "cAMP agonist activity assay, mTAAR1", "assay_type": "cell-based"}, "mTAAR1(T6.55M/Y7.39N)": {"molecular_target": "mTAAR1(T6.55M/Y7.39N) (Mus musculus, UniProt Q923Y8, T268M/Y287N)", "sequence (Q923Y8 whole entry T268M/Y287N)": "as the sequence (Q923Y8 whole entry) above, with T268M, Y287N counted along it", "assay": "cAMP agonist activity assay, mTAAR1", "assay_type": "cell-based"}},
  "note": "Where “and” joins values, the source holds several entries; their conditions need not be identical. Identical values can stand only once. Like-named read-outs stand apart in the source and are kept apart here.",
  "data": [
    {"smiles": "NCCc1ccc(O)cc1", "note": "[Tyramine, tyramine]", "values": [
      {"measurement": "EC50", "setting": "[1]", "result": "65 ± 1", "unit": "nM"},
      {"measurement": "Emax", "setting": "[1]; read-out: Emax ± SEM", "result": "119 ± 7", "unit": "%"},
      {"measurement": "EC50", "setting": "[2]", "result": "271 ± 52", "unit": "nM"},
      {"measurement": "Emax", "setting": "[2]; read-out: Emax ± SEM", "result": "110 ± 2", "unit": "%"},
      {"measurement": "EC50", "setting": "rTAAR1(A5.42L)", "result": "~2000", "unit": "nM"},
      {"measurement": "decrease in potency versus wild type", "setting": "rTAAR1(A5.42L)", "result": 31, "unit": "fold"},
      {"measurement": "Emax", "setting": "rTAAR1(A5.42L); read-out: Emax ± SEM", "result": "102 ± 18", "unit": "%"},
      {"measurement": "EC50", "setting": "rTAAR1(A5.42I)", "result": "> 10000", "unit": "nM"},
      {"measurement": "decrease in potency versus wild type", "setting": "rTAAR1(A5.42I)", "result": 154, "unit": "fold"},
      {"measurement": "Emax", "setting": "rTAAR1(A5.42I); read-out: Emax ± SEM", "result": "49 ± 7", "unit": "%"},
      {"measurement": "EC50", "setting": "rTAAR1(A5.42T)", "result": "> 10000", "unit": "nM"},
      {"measurement": "fold less potent versus wild type", "setting": "rTAAR1(A5.42T); rTAAR1(A5.42T)", "result": 154, "unit": "fold"},
      {"measurement": "less efficacious than wild type", "setting": "rTAAR1(A5.42T); rTAAR1(A5.42T)", "result": 50, "unit": "%"},
      {"measurement": "Emax", "setting": "rTAAR1(A5.42T); read-out: Emax ± SEM", "result": "69 ± 5", "unit": "%"},
      {"measurement": "EC50", "setting": "rTAAR1(F4.56Y)", "result": "54 ± 11", "unit": "nM"},
      {"measurement": "Emax", "setting": "rTAAR1(F4.56Y); read-out: Emax ± SEM", "result": "108 ± 6", "unit": "%"},
      {"measurement": "EC50", "setting": "mTAAR1(Y4.56F)", "result": "40 ± 13", "unit": "nM"},
      {"measurement": "increase in potency versus wild type", "setting": "mTAAR1(Y4.56F)", "result": 7, "unit": "fold"},
      {"measurement": "Emax", "setting": "mTAAR1(Y4.56F); read-out: Emax ± SEM", "result": "118 ± 8", "unit": "%"},
      {"measurement": "fold less potent for mTAAR1 compared to rTAAR1", "setting": "[3]", "result": "7 to 10", "unit": "fold"}
    ]},
    {"smiles": "NCCc1ccc(Oc2ccc(O)cc2)c(I)c1", "note": "[Compound 1, 3-Iodothyronamine]", "values": [
      {"measurement": "EC50", "setting": "[1]; read-out: EC50 ± SEM, wild type rTAAR1, HEK293 cells, cAMP", "result": "33 ± 3", "unit": "nM"},
      {"measurement": "Emax ± SEM", "setting": "[1]; wild type rTAAR1, Emax = 100 % is the activity of 1 at 10 mM (so in the source)", "result": "100± 0", "unit": "%"},
      {"measurement": "rTAAR1 selectivity: fold more potent for rTAAR1 compared to mTAAR1", "setting": "[1]; wild type receptors", "result": "~ 10 fold and 7–10 fold"},
      {"measurement": "EC50", "setting": "[2]; read-out: EC50 ± SEM, wild type mTAAR1, HEK293 cells, cAMP", "result": "314 ± 43", "unit": "nM"},
      {"measurement": "improvement of potency at mTAAR1 on eliminating the β-phenyl ring of 2, 5 and 7", "setting": "[2]; wild type mTAAR1", "result": "24- to 32 fold"},
      {"measurement": "Emax ± SEM", "setting": "[2]; wild type mTAAR1, Emax = 100 % is the activity of 1 at 10 mM (so in the source)", "result": "100 ± 0", "unit": "%"},
      {"measurement": "EC50", "setting": "rTAAR1(M6.55T); read-out: EC50 ± SEM", "result": "129 ± 43", "unit": "nM"},
      {"measurement": "Emax ± SEM", "setting": "rTAAR1(M6.55T); relative to 1", "result": "100 ±0", "unit": "%"},
      {"measurement": "EC50", "setting": "rTAAR1(N7.39Y); read-out: EC50 ± SEM", "result": 135, "unit": "nM"},
      {"measurement": "Emax ± SEM", "setting": "rTAAR1(N7.39Y); relative to 1", "result": 100, "unit": "%"},
      {"measurement": "EC50", "setting": "rTAAR1(M6.55T/N7.39Y); read-out: EC50 ± SEM", "result": 90, "unit": "nM"},
      {"measurement": "Emax ± SEM", "setting": "rTAAR1(M6.55T/N7.39Y); relative to 1", "result": 100, "unit": "%"},
      {"measurement": "EC50", "setting": "mTAAR1(T6.55M); read-out: EC50 ± SEM", "result": "1420 ± 592", "unit": "nM"},
      {"measurement": "Emax ± SEM", "setting": "mTAAR1(T6.55M); relative to 1", "result": "100 ± 0", "unit": "%"},
      {"measurement": "EC50", "setting": "mTAAR1(Y7.39N); read-out: EC50 ± SEM", "result": "251 ± 43", "unit": "nM"},
      {"measurement": "Emax ± SEM", "setting": "mTAAR1(Y7.39N); relative to 1", "result": "100 ± 0", "unit": "%"},
      {"measurement": "EC50", "setting": "mTAAR1(T6.55M/Y7.39N); read-out: EC50 ± SEM", "result": "208 ± 60", "unit": "nM"},
      {"measurement": "Emax ± SEM", "setting": "mTAAR1(T6.55M/Y7.39N); relative to 1", "result": "100 ± 0", "unit": "%"},
      {"measurement": "decrease in potency versus wild type", "setting": "rTAAR1(A5.42L)", "result": 2, "unit": "fold"},
      {"measurement": "Emax ± SEM", "setting": "rTAAR1(A5.42L); rTAAR1 A5.42L (Table 3a), relative to 1", "result": "100 ± 0", "unit": "%"},
      {"measurement": "EC50", "setting": "rTAAR1(A5.42L); read-out: EC50 ± SEM, rTAAR1 A5.42L (Table 3a)", "result": "58 ± 16", "unit": "nM"},
      {"measurement": "decrease in potency versus wild type", "setting": "rTAAR1(A5.42I)", "result": 3, "unit": "fold"},
      {"measurement": "Emax ± SEM", "setting": "rTAAR1(A5.42I); rTAAR1 A5.42I (Table 3a), relative to 1", "result": "100 ± 0", "unit": "%"},
      {"measurement": "EC50", "setting": "rTAAR1(A5.42I); read-out: EC50 ± SEM, rTAAR1 A5.42I (Table 3a)", "result": "108 ± 14", "unit": "nM"},
      {"measurement": "fold less potent versus wild type", "setting": "rTAAR1(A5.42T); rTAAR1(A5.42T)", "result": 3, "unit": "fold"},
      {"measurement": "Emax ± SEM", "setting": "rTAAR1(A5.42T); rTAAR1 A5.42T, relative to 1", "result": "100 ± 0", "unit": "%"},
      {"measurement": "EC50", "setting": "rTAAR1(A5.42T); read-out: EC50 ± SEM, rTAAR1 A5.42T", "result": "88 ± 13", "unit": "nM"},
      {"measurement": "increase in potency versus wild type", "setting": "mTAAR1(Y4.56F)", "result": 5, "unit": "fold"},
      {"measurement": "fold less potent for mTAAR1 compared to rTAAR1", "setting": "[3]", "result": "7 to 10", "unit": "fold"}
    ]}
  ]
}
